The values that follow come from ChEMBL document CHEMBL1143837, “In vitro activities of various antimicrobials alone and in combination with tigecycline against carbapenem-intermediate or -resistant Acinetobacter baumannii” (2007).

Assay [1] has as its system Acinetobacter baumannii. Nature of the assay: Antimicrobial activity against carbapenem-intermediate or resistant Acinetobacter baumannii isolates by broth microdilution method. The class given is functional. The method, boiled down: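 Tigecycline MIC by broth microdilution in freshly prepared CAMHB (25 mg/liter calcium, 12.5 mg/liter magnesium). Approximately 5 × 10⁵ CFU/ml was added to serial drug dilutions and incubated in ambient air at 35°C for 18–24 h. Isolates had imipenem or meropenem MIC ≥8 mg/liter.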
A general note: In broth dilution the organism is exposed to a series of concentrations in liquid medium.

The subject of assay [2] is Acinetobacter baumannii. Nature of the assay: Antimicrobial activity against carbapenem-intermediate or resistant Acinetobacter baumannii assessed as percent susceptible isolates. The class given is functional.
Assay [3] relates to Acinetobacter baumannii. Nature of the assay: Bactericidal activity against carbapenem-resistant Acinetobacter baumannii AA557 by time kill curve analysis. Type of assay: functional, organism-based. The method, boiled down: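 Time-kill on AA557: mid-log (4 h) inoculum at ~5 × 10⁵ CFU/ml in 10 ml fresh CAMHB with tigecycline at 0.5×, 1×, 2× or 4× MIC, or at the calculated average free steady-state serum level, plus growth control. Sampled at 0, 2, 4, 8, 24 and 48 h and plated in duplicate on sheep-blood TSA (35°C, 18–24 h). Detection limit 40 CFU/ml. Experiments run in duplicate.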

Assay [4] has as its system Acinetobacter baumannii. Description: Antimicrobial activity against carbapenem-intermediate or resistant Acinetobacter baumannii isolates by agar dilution method. The class given is functional. A digest of the protocol:
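Clinical isolates with imipenem or meropenem MIC ≥8 mg/liter were tested by agar dilution on Mueller-Hinton agar supplemented with 25 mg/liter calcium and 12.5 mg/liter magnesium. Inoculum was ~10⁴ CFU per spot from a 0.5 McFarland BHI suspension. Plates were incubated at 35°C for 18–24 h. Growth beyond a single colony or a slight haze counted as growth.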
(In general: Agar dilution tests growth on a series of plates holding different concentrations.)

The subject of assay [5] is Acinetobacter baumannii. Description: Bactericidal activity against carbapenem-resistant Acinetobacter baumannii AA557 assessed as reduction in colony count at 2 mg/liter after 24 hrs by time kill curve analysis. Type of assay: functional, organism-based.

In brackets after ≈: the same amount, converted by molar mass. Activity calls are given as the source filed them. The calls are words filed in the database; no cut-off is given here.

Usually MIC50 stands for an inhibitory concentration at the 50% level, which refers to growth in some studies and to a panel of isolates in others. Lower therefore signals higher susceptibility. The term MIC90 denotes an inhibitory concentration at the 90% level, which refers to growth in some studies and to a panel of isolates in others. A higher MIC90 goes with weaker potency. In assay [1], `CN(C)c1cc(NC(=O)CNC(C)(C)C)c(O)c2c1C[C@H]1C[C@H]3[C@H](N(C)C)C(O)=C(C(N)=O)C(=O)[C@@]3(O)C(O)=C1C2=O` [TIGECYCLINE] registered an MIC50 of 1 µg/mL (≈ 1.71 µM) and an MIC90 of 2 µg/mL (≈ 3.41 µM). The Activity in assay [2] is 95%. For the same molecule, in assay [3], the outcome was Active.
Regarding `C[C@@H](O)[C@H]1C(=O)N2C(C(=O)O)=C(S[C@@H]3CN[C@H](C(=O)N(C)C)C3)[C@H](C)[C@H]12` [MEROPENEM], in assay [4], the MIC50 came to 16 µg/mL (≈ 41.7 µM) and the MIC90 was over 128 µg/mL. Also, the Activity in assay [2] is 4%.
Consider `O=C(O)c1cn(C2CC2)c2cc(N3CCNCC3)c(F)cc2c1=O` [CIPROFLOXACIN], for which the Activity in assay [2] was 0%.
Take `NCC[C@H](O)C(=O)N[C@@H]1C[C@H](N)[C@@H](O[C@H]2O[C@H](CN)[C@@H](O)[C@H](O)[C@H]2O)[C@H](O)[C@H]1O[C@H]1O[C@H](CO)[C@@H](O)[C@H](N)[C@H]1O` [AMIKACIN]: in assay [4], the MIC50 came to 32 µg/mL (≈ 54.6 µM) and the MIC90 is over 32 µg/mL. Besides, the Activity in assay [2] was determined as 38%.
As to `CN(C)c1ccc(O)c2c1C[C@H]1C[C@H]3[C@H](N(C)C)C(O)=C(C(N)=O)C(=O)[C@@]3(O)C(O)=C1C2=O` [MINOCYCLINE], in assay [4], the MIC50 was 0.5 µg/mL (≈ 1.09 µM) and the MIC90 was determined as 8 µg/mL (≈ 17.5 µM). Also, the Activity in assay [2] came out at 83%.
Regarding `C[C@H]1c2cccc(O)c2C(=O)C2=C(O)[C@]3(O)C(=O)C(C(N)=O)=C(O)[C@@H](N(C)C)[C@@H]3[C@@H](O)[C@@H]21.O` [DOXYCYCLINE], in assay [4], the MIC50 was 2 µg/mL and the MIC90 was over 32 µg/mL. The Activity in assay [2] was determined as 56%.
Take `C[C@@H](O)[C@H]1C(=O)N2C(C(=O)O)=C(SCCNC=N)C[C@H]12` [IMIPENEM ANHYDROUS]: in assay [4], the MIC50 worked out at 4 µg/mL (≈ 13.4 µM) and the MIC90 stood at 64 µg/mL (≈ 214 µM). The Activity in assay [2] worked out at 20%.
Taken in the same sequence, the figures for `CO[C@H]1/C=C/O[C@@]2(C)Oc3c(C)c(O)c4c(O)c(c(/C=N/N5CCN(C)CC5)c(O)c4c3C2=O)NC(=O)/C(C)=C\C=C\[C@H](C)[C@H](O)[C@@H](C)[C@@H](O)[C@@H](C)[C@H](OC(C)=O)[C@@H]1C` [RIFAMPIN] were 4 µg/mL (≈ 4.86 µM), 8 µg/mL (≈ 9.72 µM) and “inactive”.
On to POLYMYXIN B, for which the log10CFU/ml in assay [5] was found to be 1.6. In assay [4], this molecule came in with an MIC50 of 1 µg/mL and an MIC90 of 1 µg/mL. For the same molecule, in assay [2], the Activity came to 100%.
